Values after ≈ are worked out from the molar mass of the structure shown. Active and inactive are the calls of the source. No cut-off for these calls is given here.
How the values were obtained:
Mycobacteroides chelonae [1] = assay: Antimicrobial activity against Mycobacterium chelonae ATCC 35752 by resazurine microtiter assay; type: functional
Outline: (§1)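 Colorimetric resazurin microtiter MIC assay in 7H9-oleic acid-albumin-dextrose-catalase broth at 30°C, with well-dispersed bacteria. Growth was also checked by visual scanning to confirm the readings. At least three repeats on independent culture batches.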

Mycobacteroides chelonae [2] = assay: Antimicrobial activity against Mycobacterium chelonae 9917 by resazurine microtiter assay; type: functional; outline: as §1
Mycobacteroides chelonae [3] = assay: Antimicrobial activity against Mycobacterium chelonae ATCC 35752 harboring pZS01 carrying mspA gene by resazurine microtiter assay; type: functional
Mycobacteroides chelonae [4] = assay: Antimicrobial activity against Mycobacterium chelonae 9917 harboring pZS01 carrying mspA gene by resazurine microtiter assay; type: functional
[5] = tested on: Mycolicibacterium smegmatis; assay: Antimicrobial activity against Mycobacterium smegmatis str. MC2 155 deficient in mycothiol biosynthesis; type: functional, organism-based
[6] = tested on: Mycolicibacterium smegmatis; assay: Antimicrobial activity against Mycobacterium smegmatis str. MC2 155 deficient in production of lipomannan and lipoarabinomannan; type: functional, organism-based
[7] = tested on: Mycolicibacterium smegmatis; assay: Antimicrobial activity against Mycobacterium smegmatis str. MC2 155 harboring embA mutant gene; type: functional, organism-based
[8] = tested on: Mycolicibacterium smegmatis; assay: Antimicrobial activity against Mycobacterium smegmatis str. MC2 155 deficient in production of polar phosphatidylinositol mannoside; type: functional, organism-based
[9] = tested on: Mycolicibacterium smegmatis; assay: Antimicrobial activity against Lsr2-deficient Mycobacterium smegmatis str. MC2 155; type: functional, organism-based
[10] = tested on: Mycolicibacterium smegmatis; assay: Antimicrobial activity against Mycobacterium smegmatis str. MC2 155 deficient in glycopeptidolipid biosynthesis; type: functional, organism-based
[11] = tested on: Mycolicibacterium smegmatis; assay: Antimicrobial activity against Mycobacterium smegmatis str. MC2 155 harboring embB mutant gene; type: functional, organism-based
[12] = tested on: Mycolicibacterium smegmatis; assay: Antimicrobial activity against MspA-deficient Mycobacterium smegmatis str. MC2 155; type: functional, organism-based
[13] = tested on: Mycolicibacterium smegmatis; assay: Antimicrobial activity against Mycobacterium smegmatis str. MC2 155 deficient in production of lipomannan and produces truncated lipoarabinomannan; type: functional, organism-based
[14] = tested on: Mycolicibacterium smegmatis; assay: Antimicrobial activity against MspA- and MspC-deficient Mycobacterium smegmatis str. MC2 155; type: functional, organism-based
[15] = Mycobacteroides chelonae, 9917, Urine

Compound	MIC (Mycobacteroides chelonae [1]) [µg/mL]	MIC (Mycobacteroides chelonae [2]) [µg/mL]	MIC (Mycobacteroides chelonae [3]; ATCC 35752, Urine) [µg/mL]	MIC (Mycobacteroides chelonae [4]; [15]) [µg/mL]	further results
NC[C@H]1O[C@H](O[C@H]2[C@H](O)[C@@H](O[C@H]3O[C@H](CO)[C@@H](O)[C@H](N)[C@H]3O)[C@H](N)C[C@@H]2N)[C@H](O)[C@@H](O)[C@@H]1O [KANAMYCIN]	50 (≈ 103 µM)	10 (≈ 20.6 µM)	–	–	–
GENTAMICIN	7.5	15	–	–	MIC (Mycobacteroides chelonae [3]; Urine): 7.5 µg/mL; MIC (Mycobacteroides chelonae [4]; Urine): 20 µg/mL
O=CCCCC=O	–	–	–	–	Activity [5]: inactive; Activity (Mycobacteroides chelonae [3]; Urine): Active; Activity [6]: inactive; Activity [7]: Active; Activity (Mycobacteroides chelonae [4]; Urine): Active; Activity [8]: inactive; Activity [9]: inactive; Activity [10]: inactive; Activity [11]: Active; Activity [12]: inactive; Activity [13]: Active; Activity [14]: inactive
CC[C@H]1OC(=O)[C@H](C)[C@@H](O[C@H]2C[C@@](C)(OC)[C@@H](O)[C@H](C)O2)[C@H](C)[C@@H](O[C@@H]2O[C@H](C)C[C@H](N(C)C)[C@H]2O)[C@](C)(O)C[C@@H](C)CN(C)[C@H](C)[C@@H](O)[C@]1(C)O [AZITHROMYCIN]	500 (≈ 668 µM)	500 (≈ 668 µM)	500 (≈ 668 µM)	500 (≈ 668 µM)	–
NC(=O)c1cnccn1 [PYRAZINAMIDE]	> 500	> 500	–	–	–
CCc1cc(C(N)=S)ccn1 [ETHIONAMIDE]	> 400	> 400	50 (≈ 301 µM)	50 (≈ 301 µM)	–
CC(=O)NC[C@H]1CN(c2ccc(N3CCOCC3)c(F)c2)C(=O)O1 [LINEZOLID]	25 (≈ 74.1 µM)	100 (≈ 296 µM)	5 (≈ 14.8 µM)	1 (≈ 2.96 µM)	–
CN(C)[C@@H]1C(O)=C(C(N)=O)C(=O)[C@@]2(O)C(O)=C3C(=O)c4c(O)cccc4[C@@](C)(O)[C@H]3C[C@@H]12 [TETRACYCLINE]	50 (≈ 113 µM)	> 500	5 (≈ 11.3 µM)	25 (≈ 56.3 µM)	–
CC[C@H]1OC(=O)[C@H](C)[C@@H](O[C@H]2C[C@@](C)(OC)[C@@H](O)[C@H](C)O2)[C@H](C)[C@@H](O[C@@H]2O[C@H](C)C[C@H](N(C)C)[C@H]2O)[C@](C)(O)C[C@@H](C)C(=O)[C@H](C)[C@@H](O)[C@]1(C)O [ERYTHROMYCIN]	20 (≈ 27.3 µM)	500 (≈ 681 µM)	0.25 (≈ 0.341 µM)	1 (≈ 1.36 µM)	–
CO[C@H]1/C=C/O[C@@]2(C)Oc3c(C)c(O)c4c(O)c(c(/C=N/N5CCN(C)CC5)c(O)c4c3C2=O)NC(=O)/C(C)=C\C=C\[C@H](C)[C@H](O)[C@@H](C)[C@@H](O)[C@@H](C)[C@H](OC(C)=O)[C@@H]1C [RIFAMPIN]	25 (≈ 30.4 µM)	> 500	5 (≈ 6.08 µM)	100 (≈ 122 µM)	–
O=C(N[C@H](CO)[C@H](O)c1ccc([N+](=O)[O-])cc1)C(Cl)Cl [CHLORAMPHENICOL]	> 500	> 500	50 (≈ 155 µM)	50 (≈ 155 µM)	–
CN[C@@H]1C[C@H](N)[C@@H](O)[C@H](O[C@H]2O[C@H](CO)[C@H](O)[C@@H]3O[C@@]4(O[C@@H]23)O[C@H]([C@H](N)CO)[C@H](O)[C@H](O)[C@H]4O)[C@H]1O [HYGROMYCIN]	> 500	> 500	–	–	–
CCn1cc(C(=O)O)c(=O)c2cc(F)c(N3CCNCC3)cc21 [NORFLOXACIN]	5 (≈ 15.7 µM)	5 (≈ 15.7 µM)	–	–	–
O=Cc1ccccc1C=O	–	–	–	–	Activity (Mycobacteroides chelonae [3]; Urine): Active; Activity (Mycobacteroides chelonae [4]; Urine): Active
CC1(C)S[C@@H]2[C@H](NC(=O)[C@H](N)c3ccccc3)C(=O)N2[C@H]1C(=O)O [AMPICILLIN]	> 500	> 500	–	–	–
NC[C@H]1O[C@H](O[C@H]2[C@H](O)[C@@H](O[C@H]3O[C@H](CO)[C@@H](O)[C@H](N)[C@H]3O)[C@H](N)C[C@@H]2N)[C@H](N)C[C@@H]1O [TOBRAMYCIN]	25 (≈ 53.5 µM)	25 (≈ 53.5 µM)	–	–	–
CN[C@H](CC(C)C)C(=O)N[C@H]1C(=O)N[C@@H](CC(N)=O)C(=O)N[C@H]2C(=O)N[C@H]3C(=O)N[C@H](C(=O)N[C@H](C(=O)O)c4cc(O)cc(O)c4-c4cc3ccc4O)[C@H](O)c3ccc(c(Cl)c3)Oc3cc2cc(c3O[C@@H]2O[C@H](CO)[C@@H](O)[C@H](O)[C@H]2O[C@H]2C[C@](C)(N)[C@H](O)[C@H](C)O2)Oc2ccc(cc2Cl)[C@H]1O [VANCOMYCIN]	5 (≈ 3.45 µM)	> 500	5 (≈ 3.45 µM)	25 (≈ 17.3 µM)	–
CC[C@@H](CO)NCCN[C@@H](CC)CO [ETHAMBUTOL]	> 500	> 500	25 (≈ 122 µM)	250 (≈ 1220 µM)	–
CC[C@H]1OC(=O)[C@H](C)[C@@H](O[C@H]2C[C@@](C)(OC)[C@@H](O)[C@H](C)O2)[C@H](C)[C@@H](O[C@@H]2O[C@H](C)C[C@H](N(C)C)[C@H]2O)[C@](C)(OC)C[C@@H](C)C(=O)[C@H](C)[C@@H](O)[C@]1(C)O [CLARITHROMYCIN]	25 (≈ 33.4 µM)	> 250	50 (≈ 66.8 µM)	25 (≈ 33.4 µM)	–
O=C(O)c1cn(C2CC2)c2cc(N3CCNCC3)c(F)cc2c1=O [CIPROFLOXACIN]	1.5 (≈ 4.53 µM)	5 (≈ 15.1 µM)	2.5 (≈ 7.54 µM)	1 (≈ 3.02 µM)	–
NNC(=O)c1ccncc1 [ISONIAZID]	> 400	> 400	–	–	–
CN[C@@H]1[C@H](O[C@H]2[C@H](O[C@H]3[C@H](O)[C@@H](O)[C@H](N=C(N)N)[C@@H](O)[C@@H]3N=C(N)N)O[C@@H](C)[C@]2(O)C=O)O[C@@H](CO)[C@H](O)[C@H]1O [STREPTOMYCIN]	200 (≈ 344 µM)	10 (≈ 17.2 µM)	250 (≈ 430 µM)	10 (≈ 17.2 µM)	–

Reference: ChEMBL document CHEMBL1649207, “Role of porins in the susceptibility of Mycobacterium smegmatis and Mycobacterium chelonae to aldehyde-based disinfectants and drugs” (2009)
